Active and inactive are the calls of the source. The rule behind the calls is not given here.
Experiments:
[1] = system: RAW264.7; test: Antiinflammatory activity against mouse RAW264.7 cells assessed as reduction of lipopolysaccharide/interferon-gamma induced PGE2 production at 3 uM after 18 hrs; assay type: functional; conditions: RAW264.7, 18 h
Method in brief: (§1)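 RAW 264.7 macrophages (passages 9–20) stimulated with LPS/IFN-γ; compound tested at 1, 3 and 10 µM. Supernatant PGE2 measured by competitive EIA: anti-PGE2 antibody plus peroxidase-PGE2 tracer, 1 h RT; TMB/H2O2 30 min; H2SO4 stop; A450. Results given as % inhibition.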

[2] = system: A549; test: Cytotoxicity activity against human A549 cells assessed as growth inhibition at 10 ug/ml after 72 hrs sulforhodamine B assay; assay type: functional; conditions: A549, 72 h
Method in brief: (§2)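 Cells kept in RPMI-1640/10% FBS with antibiotics at 37 °C, 5% CO2. Trypsinized cells seeded and given compound from DMSO-diluted stock. Incubated 72 h, then fixed with 10% TCA. Stained 10 min with 0.4% sulforhodamine B in 1% HOAc, washed, dye dissolved in 10 mM Trizma. A515 read; growth relative to net protein increase of controls.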

[3] = system: KB; test: Cytotoxicity activity against human KB cells assessed as growth inhibition at 10 ug/ml after 72 hrs sulforhodamine B assay; assay type: functional; method in brief: as §2
[4] = system: RAW264.7; test: Antiinflammatory activity against mouse RAW264.7 cells assessed as reduction of lipopolysaccharide/interferon-gamma induced PGE2 production at 1 uM by EIA; assay type: functional; method in brief: as §1
[5] = (§3) Cytotoxicity against mouse […] cells by MTT assay; assay type: functional
Method in brief: (§4)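 Viability of RAW 264.7 cells taken as mitochondrial reduction of MTT to formazan. Formazan read at OD550.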

[6] = system: DU-145; test: Cytotoxicity activity against human DU145 cells assessed as growth inhibition at 10 ug/ml after 72 hrs sulforhodamine B assay; assay type: functional; conditions: DU-145, 72 h; method in brief: as §2
[7] = system: Radical scavenging activity; test: Antioxidant activity assessed as residual DPPH radical scavenging activity; assay type: functional
[8] = Cytotoxicity activity against human KBVIN cells assessed as growth inhibition at 10 ug/ml after 72 hrs sulforhodamine B assay; assay type: functional; method in brief: as §2
[9] = Antiinflammatory activity against human neutrophil assessed as inhibition of N-formyl-l-methionyl phenylalanine/cytochalasin B-induced superoxide anion generation by spectrophotometry; assay type: functional, cell-based
Method in brief: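 Ferricytochrome c (0.5 mg/mL) reduction, SOD-inhibitable, with 1 mM Ca2+. Neutrophils (6 × 10^5 cells/mL) equilibrated 2 min at 37 °C, then drug or 0.1% DMSO for 5 min. Cytochalasin B 1 µg/mL preincubation, then 100 nM FMLP for 3 min. A550 monitored continuously with stirring. IC50 computed; mean ± SEM, n = 3.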

[10] = Antiinflammatory activity against mouse […] cells assessed as inhibition of lipopolysaccharide/interferon-gamma induced nitric oxide production; assay type: functional, cell-based; conditions: Mus musculus; read-out: EC50
Method in brief: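 RAW 264.7 cells in DMEM/10% FCS, passages 9–20. Nitrite induced by LPS (1 µg/mL) plus IFN-γ (50 U/mL) for 18 h with or without compound. Griess reagent (1% sulfanilamide, 0.1% naphthylenediamine in 5% H3PO4) read at OD550. EC50 calculated.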

[11] = Therapeutic index, ratio of CC50 for mouse […] cells to EC50 for inhibition of lipopolysaccharide/interferon-gamma induced nitric oxide production in mouse […] cells; assay type: cell-based; conditions: read-out: TI
[12] = Antiinflammatory activity against human neutrophil assessed as inhibition of N-formyl-l-methionyl phenylalanine/cytochalasin B-induced elastase release; assay type: functional, cell-based
Method in brief: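 Neutrophils (6 × 10^5/mL) supplemented with 100 µM MeO-Suc-Ala-Ala-Pro-Val-p-nitroanilide, equilibrated 2 min at 37 °C, then given drug or 0.1% DMSO vehicle for 5 min. Activated with 100 nM FMLP plus 0.5 µg/mL cytochalasin B. Absorbance at 405 nm followed continuously. Release expressed as percent of drug-free activated control. IC50 computed; mean ± SEM, n = 3.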

[13] = system: RAW264.7; test: Antiinflammatory activity against mouse RAW264.7 cells assessed as reduction of lipopolysaccharide/interferon-gamma induced PGE2 production at 10 uM after 18 hrs; assay type: functional; conditions: RAW264.7, 18 h; method in brief: as §1
[14] = species on record: Mus musculus; test: as §3; assay type: functional; method in brief: as §4

| Structure (SMILES) | inhibition at 3 µM [1] | GI50 [2] | GI50 [3] | inhibition at 1 µM [4] | CC50 [5] | GI50 [6] | Activity [7] | GI50 [8] | IC50 [9] | EC50 [10] | selectivity ratio [11] | IC50 [12] | inhibition at 10 µM [13] | CC50 [14] |
| --- | --- | --- | --- | --- | --- | --- | --- | --- | --- | --- | --- | --- | --- | --- |
| O=C(O)c1cc2c([nH]c3ccccc32)c(C(=O)c2ccccc2Br)n1 | 78% | > 40 µM | > 40 µM | 0% | 524 µM | > 40 µM | inactive | > 40 µM | 5.33 µM | 6.96 µM | 75 | 3.07 µM | 96% |  |
| CC(=O)c1nc(C(=O)O)cc2c1[nH]c1ccccc12 | 0% | > 40 µM | > 40 µM | 0% |  | > 40 µM |  | > 40 µM | > 30 µM | 0.25 µM |  | > 30 µM | 0% | Non-toxic |
| O=C(O)c1cc2c([nH]c3ccccc32)c(C(=O)c2ccccc2)n1 | 12% | > 40 µM | > 40 µM | 0% | 564 µM | > 40 µM | inactive | > 40 µM | 17.7 µM | 3.65 µM | 155 | 13.4 µM | 90% |  |
| COc1ccccc1C(=O)c1nc(C(=O)O)cc2c1[nH]c1ccccc12 |  |  |  |  |  |  | inactive |  |  |  |  |  |  |  |
| Cc1cccc(C(=O)c2nc(C(=O)O)cc3c2[nH]c2ccccc23)c1 | 100% |  |  | 98% | 16.4 µM |  | inactive |  |  | 0.47 µM | 34 |  |  |  |
| Cc1ccc(C(O)c2nccc3c2[nH]c2ccccc23)cc1 (stereo not given) | 29% | 26.6 µM | 20.6 µM | 15% |  | 13.8 µM |  | 9.29 µM | > 30 µM | 4.94 µM | > 100 | > 30 µM |  | Non-toxic |
| O=C(O)c1cc2c([nH]c3ccccc32)c(C(=O)c2ccc([N+](=O)[O-])cc2)n1 | 92% | > 40 µM | > 40 µM | 0% | 15 µM | > 40 µM | inactive | > 40 µM | 6.65 µM | 2.94 µM | 5 | 6.21 µM | 100% |  |
| O=C(O)c1cc2c([nH]c3ccccc32)c(C(=O)c2ccccc2[N+](=O)[O-])n1 | 97% | > 40 µM | > 40 µM | 0% | 12.8 µM | > 40 µM | inactive | > 40 µM | 17.6 µM | 2.88 µM | 4 | 13.2 µM | 100% |  |
| Cc1ccc(C(=O)c2nc(C(=O)O)cc3c2[nH]c2ccccc23)cc1 | 100% | > 40 µM | > 40 µM | 100% | 17.7 µM | > 40 µM | inactive | > 40 µM | 6.27 µM | 0.5 µM | 35 | 3.13 µM |  |  |
| O=C(O)c1cc2c([nH]c3ccccc32)c(C(=O)c2ccc(Br)cc2)n1 | 100% | > 40 µM | > 40 µM | 98% | 10.7 µM | > 40 µM | inactive | > 40 µM | 2.28 µM | 0.53 µM | 20 | 1.99 µM |  |  |
| Cc1ccccc1C(=O)c1nc(C(=O)O)cc2c1[nH]c1ccccc12 | 82% | > 40 µM | > 40 µM | 0% |  | > 40 µM | inactive | > 40 µM | 5.36 µM | 2.58 µM | > 2000 | 14.8 µM | 100% |  |
| COc1ccc(C(=O)c2nc(C(=O)O)cc3c2[nH]c2ccccc23)cc1 | 98% | > 40 µM | > 40 µM | 28% | 43.1 µM | > 40 µM | inactive | > 40 µM | 16.1 µM | 0.23 µM | 187 | 10.4 µM |  |  |
| O=C(O)c1cc2c([nH]c3ccccc32)c(C(=O)c2cccc([N+](=O)[O-])c2)n1 |  |  |  |  |  |  | inactive |  |  |  |  |  |  |  |
| CC(=O)c1nc(C(N)=O)cc2c1[nH]c1ccccc12 [STELLARINES A] | 90% | > 40 µM | > 40 µM | 0% | 19.8 µM | > 40 µM |  | > 40 µM | 14.5 µM | 0.92 µM | 21 | 5.82 µM | 90% |  |
| Cc1ccc(C(=O)c2nccc3c2[nH]c2ccccc23)cc1 | 99% | > 40 µM | > 40 µM | 25% | 52.8 µM | > 40 µM |  | > 40 µM | > 30 µM | 1.26 µM | 42 | > 30 µM | 100% |  |
| COc1cccc(C(=O)c2nc(C(=O)O)cc3c2[nH]c2ccccc23)c1 |  |  |  |  |  |  | inactive |  |  |  |  |  |  |  |
